# Measurements published in PMC11000255 (Journal of the American Chemical Society, 2024).
# Tests used:
# [1] = molecular target: stathmin (STMN1) (Homo sapiens, UniProt P16949); test: TMT18plex lysine ligandability profiling, STMN1; format: binding; settings: 100 μM, 8 h, breast cancer cells
# How it was run: (§1)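 Live MDA-MB-231 or MDA-MB-436 breast cancer cells were exposed to the test compound (100 µM, 8 h) or DMSO vehicle. Lysates (soluble and insoluble fractions) were chased with a desthiobiotin-tagged lysine-specific STP ester probe, trypsin-digested, streptavidin-enriched and quantified by TMTpro-18plex. Lysines had to be quantified in all biological triplicates and TMT channels. A lysine counted as liganded at ≥60% loss of probe enrichment relative to DMSO.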
# [2] = molecular target: prohibitin-2 (PHB2) (Homo sapiens, UniProt Q99623); test: TMT18plex lysine ligandability profiling, PHB2; format: binding; settings: 100 μM, 8 h, breast cancer cells
# Chain of prohibitin-2 (PHB2) (Q99623 whole entry): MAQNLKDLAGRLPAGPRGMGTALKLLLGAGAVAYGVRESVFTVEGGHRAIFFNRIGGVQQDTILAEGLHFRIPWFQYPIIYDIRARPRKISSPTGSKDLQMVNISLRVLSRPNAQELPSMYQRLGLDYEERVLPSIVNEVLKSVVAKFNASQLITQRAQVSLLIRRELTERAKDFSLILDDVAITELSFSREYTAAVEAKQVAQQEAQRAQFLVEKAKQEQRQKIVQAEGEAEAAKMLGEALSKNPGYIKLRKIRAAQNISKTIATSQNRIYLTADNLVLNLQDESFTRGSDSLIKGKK
# How it was run: as §1
# [3] = molecular target: mitochondrial citrate synthase (CS) (Homo sapiens, UniProt O75390); test: TMT18plex lysine ligandability profiling, CS; format: binding; settings: MDA-MB-231 cells
# Chain of mitochondrial citrate synthase (CS) (O75390 28-466): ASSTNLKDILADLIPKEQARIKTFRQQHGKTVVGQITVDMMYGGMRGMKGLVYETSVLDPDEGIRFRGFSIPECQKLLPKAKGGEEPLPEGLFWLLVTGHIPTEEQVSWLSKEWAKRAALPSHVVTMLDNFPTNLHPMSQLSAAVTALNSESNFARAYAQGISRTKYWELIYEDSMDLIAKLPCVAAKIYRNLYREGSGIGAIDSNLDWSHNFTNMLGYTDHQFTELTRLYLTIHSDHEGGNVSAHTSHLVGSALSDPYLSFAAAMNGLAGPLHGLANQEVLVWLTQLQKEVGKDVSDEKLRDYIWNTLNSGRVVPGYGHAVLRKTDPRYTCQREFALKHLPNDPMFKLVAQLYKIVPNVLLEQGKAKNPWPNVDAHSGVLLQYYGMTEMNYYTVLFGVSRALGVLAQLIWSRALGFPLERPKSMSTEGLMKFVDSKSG
# How it was run: as §1
# [4] = test system: MDA-MB-231 cells; test: in-gel fluorescence profiling of clickable probes; format: cell-based, human; settings: in MDA-MB-231 cells
# [5] = molecular target: annexin A4 (ANXA4) (Homo sapiens, UniProt P09525); test: TMT18plex lysine ligandability profiling, ANXA4; format: binding; settings: liganded = ≥60% reduction in probe enrichment; single meroterpenoid
# Chain of annexin A4 (ANXA4) (P09525 whole entry): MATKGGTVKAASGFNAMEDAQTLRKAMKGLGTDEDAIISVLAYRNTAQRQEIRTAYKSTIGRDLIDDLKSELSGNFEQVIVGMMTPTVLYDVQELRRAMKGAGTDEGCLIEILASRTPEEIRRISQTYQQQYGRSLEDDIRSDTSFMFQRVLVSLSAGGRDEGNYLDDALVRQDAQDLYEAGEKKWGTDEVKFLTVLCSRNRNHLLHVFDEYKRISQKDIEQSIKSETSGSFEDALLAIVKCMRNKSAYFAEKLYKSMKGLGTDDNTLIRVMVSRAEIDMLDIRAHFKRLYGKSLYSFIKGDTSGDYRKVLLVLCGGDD
# How it was run: as §1
# [6] = format: physicochemical; settings: excess of butylamine; for fold increased half-life / diminished rate compared to salicylaldehyde: vs salicylaldehyde
# [7] = ionization constants; format: physicochemical
# [8] = molecular target: WT-IDH2 (Homo sapiens, UniProt P48735); test: oxidative IDH2 activity; format: biochemical
# Chain of WT-IDH2 (P48735 40-452): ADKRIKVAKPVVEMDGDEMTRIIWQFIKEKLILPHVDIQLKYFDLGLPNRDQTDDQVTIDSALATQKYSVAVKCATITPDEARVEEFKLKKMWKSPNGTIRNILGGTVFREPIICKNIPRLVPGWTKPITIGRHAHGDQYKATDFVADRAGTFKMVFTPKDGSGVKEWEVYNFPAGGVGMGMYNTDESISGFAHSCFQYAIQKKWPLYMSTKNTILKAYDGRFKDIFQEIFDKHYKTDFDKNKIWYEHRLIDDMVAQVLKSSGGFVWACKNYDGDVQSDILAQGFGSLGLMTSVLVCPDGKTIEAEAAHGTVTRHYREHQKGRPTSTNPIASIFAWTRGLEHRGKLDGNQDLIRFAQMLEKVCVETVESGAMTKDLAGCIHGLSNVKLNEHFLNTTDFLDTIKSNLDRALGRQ
# How it was run: (§2)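 HEK293T lysates expressed recombinant IDH2: WT, K299 mutants, K413R, or double K299R/K413R. Lysate was preincubated with the test compound (single-point 100 µM, or a dose series; 1 h, 37 °C). α-KG production from D-(+)-threo-isocitrate (1.3 mM, 1 h, 25 °C) was measured.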
# [9] = molecular target: K299R/K413R-IDH2 (Homo sapiens, UniProt P48735, K299R/K413R); test: oxidative IDH2 activity, K299R/K413R-IDH2 in HEK293T cell lysates; format: biochemical
# Chain of K299R/K413R-IDH2 (P48735 40-452 K299R/K413R): as the sequence (P48735 40-452) above, with K260R, K374R counted along it
# [10] = molecular target: T1, ABHD12 (Homo sapiens, UniProt Q8N2K0); test: TMT18plex lysine ligandability profiling, ABHD12; format: binding; settings: both MDA-MB-231 and MDA-MB-436 cell lines
# T1 sequence (Q8N2K0 1-398): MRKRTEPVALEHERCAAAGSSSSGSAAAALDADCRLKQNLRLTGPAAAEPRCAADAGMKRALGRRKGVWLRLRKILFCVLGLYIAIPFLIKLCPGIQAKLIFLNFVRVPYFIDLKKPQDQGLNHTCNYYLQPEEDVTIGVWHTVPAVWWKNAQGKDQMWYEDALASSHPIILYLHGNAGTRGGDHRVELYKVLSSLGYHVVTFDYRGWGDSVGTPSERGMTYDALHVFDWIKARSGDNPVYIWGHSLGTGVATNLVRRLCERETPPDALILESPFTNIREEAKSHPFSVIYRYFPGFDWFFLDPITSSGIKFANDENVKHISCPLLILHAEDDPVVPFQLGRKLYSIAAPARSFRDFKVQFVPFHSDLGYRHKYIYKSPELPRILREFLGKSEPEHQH
# How it was run: as §1
# [11] = molecular target: T1, ABHD12; test: immunoblot analysis of high-molecular-weight ABHD12 aggregates; settings: recombinant ABHD12, immunoblot
# How it was run: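 Flag-tagged WT and K373R ABHD12 expressed recombinantly in HEK293T cells; lysates treated with increasing test compound, then labeled with TAMRA-FP. Read-out by in-gel fluorescence plus Western blot, tracking monomeric and high-molecular-weight ABHD12 bands.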
# [12] = molecular target: K413R-IDH2 (Homo sapiens, UniProt P48735, K413R); test: oxidative IDH2 activity, K413R-IDH2 in HEK293T cell lysates; format: biochemical
# Chain of K413R-IDH2 (P48735 40-452 K413R): as the sequence (P48735 40-452) above, with K374R counted along it
# How it was run: as §2
# [13] = molecular target: T2, WT-ABHD12 (Homo sapiens, UniProt Q8N2K0); test: LC/MS-based LPS hydrolysis assay, WT-ABHD12 in HEK293T cell lysates; format: biochemical
# T2 sequence (Q8N2K0 1-398): T1 sequence (Q8N2K0 1-398)
# How it was run: (§3)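 Recombinant ABHD12 (WT, S246A and K373 mutants) was expressed in HEK293T cells and used as cell lysate. Lysate was preincubated with the test compound (single-point 100 µM, or a dose series; 1 h, 37 °C), then given 17:1 LPS substrate (100 µM, 20 min, 37 °C).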
# [14] = molecular target: transthyretin (TTR) (Homo sapiens, UniProt P02766); test: TMT18plex lysine ligandability profiling, TTR; format: binding; settings: liganded = ≥60% reduction in probe enrichment; single meroterpenoid
# How it was run: as §1
# [15] = molecular target: K373R-ABHD12 (Homo sapiens, UniProt Q8N2K0, K373R); test: LC/MS-based LPS hydrolysis assay, K373R-ABHD12 in HEK293T cell lysates; format: biochemical
# Chain of K373R-ABHD12 (Q8N2K0 whole entry K373R): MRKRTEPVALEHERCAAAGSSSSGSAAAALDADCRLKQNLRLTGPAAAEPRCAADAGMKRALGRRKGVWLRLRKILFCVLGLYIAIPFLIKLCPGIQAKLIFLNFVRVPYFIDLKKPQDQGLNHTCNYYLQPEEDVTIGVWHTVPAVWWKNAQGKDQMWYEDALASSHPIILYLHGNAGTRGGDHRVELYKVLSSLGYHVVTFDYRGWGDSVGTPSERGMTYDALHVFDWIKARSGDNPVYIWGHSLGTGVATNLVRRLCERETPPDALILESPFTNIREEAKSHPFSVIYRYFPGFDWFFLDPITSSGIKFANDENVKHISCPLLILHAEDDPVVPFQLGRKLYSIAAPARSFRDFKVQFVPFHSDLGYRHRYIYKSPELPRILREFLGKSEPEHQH
# How it was run: as §3
# [16] = molecular target: IDH2 (Homo sapiens, UniProt P48735); test: immunoblotting analysis of IDH2 homodimerization
# Chain of IDH2 (P48735 40-452): as the sequence (P48735 40-452) above
# How it was run: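 Flag-tagged WT- and R140Q-IDH2, with K299 and K413 mutants, were recombinantly expressed in HEK293T cells. Lysates were treated with the test compound, and IDH2 homodimer formation was read by immunoblot.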
# [17] = molecular target: K678R-PFKM (Homo sapiens, UniProt P08237, K678R); test: F6P phosphorylation assay, K678R-PFKM in HEK293T cell lysates; format: biochemical
# Chain of K678R-PFKM (P08237 whole entry K678R): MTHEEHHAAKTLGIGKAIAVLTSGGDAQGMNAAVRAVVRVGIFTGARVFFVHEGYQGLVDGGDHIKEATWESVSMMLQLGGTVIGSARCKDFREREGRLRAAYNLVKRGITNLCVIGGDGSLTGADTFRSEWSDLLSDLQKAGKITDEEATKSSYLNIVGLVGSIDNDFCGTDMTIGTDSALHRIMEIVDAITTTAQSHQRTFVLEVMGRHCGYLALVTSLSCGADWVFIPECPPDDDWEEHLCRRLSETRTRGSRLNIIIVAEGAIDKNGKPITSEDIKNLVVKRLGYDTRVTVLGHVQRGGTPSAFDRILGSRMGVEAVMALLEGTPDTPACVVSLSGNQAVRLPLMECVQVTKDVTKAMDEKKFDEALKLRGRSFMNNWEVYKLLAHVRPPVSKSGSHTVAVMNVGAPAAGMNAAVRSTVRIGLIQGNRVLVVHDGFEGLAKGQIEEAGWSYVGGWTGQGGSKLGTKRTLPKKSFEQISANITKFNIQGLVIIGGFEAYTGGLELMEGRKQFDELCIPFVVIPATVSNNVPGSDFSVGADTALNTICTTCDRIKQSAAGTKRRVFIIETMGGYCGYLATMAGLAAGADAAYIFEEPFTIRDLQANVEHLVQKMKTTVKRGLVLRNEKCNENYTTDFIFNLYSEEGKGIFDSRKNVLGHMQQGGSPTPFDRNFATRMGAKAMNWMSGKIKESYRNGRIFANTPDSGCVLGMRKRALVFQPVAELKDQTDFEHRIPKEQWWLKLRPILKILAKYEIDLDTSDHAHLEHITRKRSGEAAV
# How it was run: (§4)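 Epitope-tagged WT-PFKM or K678R-PFKM was recombinantly expressed in HEK293T cells and used as lysate. Lysate was preincubated with the test compound (single-point 100 µM, or a dose series; 2 h, 37 °C).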
# [18] = test system: MDA-MB-231 cells; test: untargeted lipidomics profiling of treated cells; format: cell-based, human; settings: 100 μM, 8 h
# [19] = molecular target: R140Q-IDH2 (Homo sapiens, UniProt P48735, R140Q); test: reductive activity; format: biochemical
# Chain of R140Q-IDH2 (P48735 40-452 R140Q): as the sequence (P48735 40-452) above, with R101Q counted along it
# How it was run: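 Lysates of HEK293T cells expressed recombinant R140Q-IDH2, alone or with K299R or K299R/K413R added. Lysate was preincubated with the test compound (single-point 100 µM, or a dose series; 2 h, 20 °C). 2-HG production from α-KG substrate (0.6 mM, 1 h, 25 °C) was measured.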
# [20] = molecular target: WT-PFKM (Homo sapiens, UniProt P08237); test: F6P phosphorylation assay, WT-PFKM in HEK293T cell lysates; format: biochemical
# Chain of WT-PFKM (P08237 whole entry): as the sequence (P08237 whole entry K678R) above, with R678K counted along it
# How it was run: as §4
# [21] = molecular target: K299R-IDH2 (Homo sapiens, UniProt P48735, K299R); test: oxidative IDH2 activity, K299R-IDH2 in HEK293T cell lysates; format: biochemical
# Chain of K299R-IDH2 (P48735 40-452 K299R): as the sequence (P48735 40-452) above, with K260R counted along it
# How it was run: as §2
# [22] = phenolic core of ubiquinol; cited from earlier work
# [23] = molecular target: OCIAD2 (Homo sapiens, UniProt Q56VL3); test: TMT18plex lysine ligandability profiling, OCIAD2; format: binding; settings: 100 μM, 8 h
# Chain of OCIAD2 (Q56VL3 whole entry): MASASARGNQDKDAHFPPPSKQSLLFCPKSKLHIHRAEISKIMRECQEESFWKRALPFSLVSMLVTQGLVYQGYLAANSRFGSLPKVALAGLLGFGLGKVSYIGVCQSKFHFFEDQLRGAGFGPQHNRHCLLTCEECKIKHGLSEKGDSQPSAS
# How it was run: as §1
# Chain of stathmin (STMN1) (P16949 whole entry): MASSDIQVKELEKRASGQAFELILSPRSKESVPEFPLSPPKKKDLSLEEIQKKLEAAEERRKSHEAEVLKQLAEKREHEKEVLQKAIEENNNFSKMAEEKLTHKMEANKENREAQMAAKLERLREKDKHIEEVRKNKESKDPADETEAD
compound,measurement,setting,value
CC(C)CC(=O)c1c(O)c(C=O)c2c(c1O)C[C@H]1C[C@H]3C[C@H](C3(C)C)[C@@]1(C)O2 [(−)-euglobal-G2],ligandability of K128 in STMN1,[1],11%
same,ligandability of K24 in PHB2,[2],61%
CC(C)CC(=O)c1c(O)c(C=O)c2c(c1O)CC[C@@]1(CC[C@H]3C[C@@H]1C3(C)C)O2 [(−)-euglobal-G3],engagement of K76 in CS,[3],exclusively targeted
CC(C)CC(=O)c1c(O)c(C=O)c(O)c2c1O[C@@]1(CC2)CC[C@H]2C[C@@H]1C2(C)C [(−)-euglobal-G4],competitive blockade of azide probe (−)-11 labeling,[4],blockade of probe (−)-11 labeling for a subset of protein targets in a dose-dependent manner
same,engagement of K246 in ANXA4,[5],exclusively targeted
O=Cc1ccccc1 [benzaldehyde],fold increased half-life / diminished rate compared to salicylaldehyde,[6],10 fold
Cc1c(O)c(C=O)c(O)c(C(=O)CC(C)C)c1O [grandinol],pKa,[7],10.9
same,fold diminished rate compared to jensenone,[6]; vs jensenone,30 fold
CC(C)CC(=O)c1c(O)c(C=O)c(O)c(C=O)c1O [jensenone],IC50,[8],20.9 µM
same,effect on IDH2 oxidative activity,"[8]; 100 μM, 1 h, 37 °C",complete functional inhibition
same,IC50,[9],> 100 µM
same,oxidative activity following treatment,"[9]; double mutant K299R/K413R-IDH2, 100 μM, 1 h, 20 °C",essentially preserved its oxidative activity
same,ligandability of K373 in ABHD12,[10],76%
same,formation of high-molecular-weight ABHD12 aggregates,[11],marked reduction in the monomeric form of ABHD12 and a concomitant increase in high-molecular-weight ABHD12 aggregates
same,IC50,[12],21.4 µM
same,IC50,[13],32.6 µM
same,residual ABHD12 LPS hydrolysis activity,"[13]; 100 μM, 1 h, 37 °C, 17:1 LPS substrate",23%
same,engagement of K35 in TTR,[14],selectively engaged
same,IC50,[15],45.7 µM
same,IDH2 homodimerization,[16],unexpected induction of IDH2 homodimerization
same,IC50,[17],> 100 µM
same,pKa,[7],10.5
same,levels of monoacylglycerophosphoserine LPS(18:0),[18],significantly elevated levels
same,levels of stearic acid FA(18:0),[18],concurrent reduction
same,IC50,[19],26.2 µM
same,effect on reductive activity (2-HG production),"[19]; 100 μM, 2 h, 20 °C",fully abolished the reductive activity
same,IC50,[20],10.8 µM
same,inhibitory effect on catalytic activity of PFKM,"[20]; 100 μM, 2 h, 37 °C, among the meroterpenoids assessed",most pronounced inhibitory effects
same,IC50,[21],29.8 µM
O=Cc1c(O)cc(O)cc1O [phloroglucinaldehyde],fold increased half-life / diminished rate compared to salicylaldehyde,[6],80 fold
COc1c(O)c(C)c(C/C=C(\C)CC/C=C(\C)CC/C=C(\C)CC/C=C(\C)CC/C=C(\C)CC/C=C(\C)CC/C=C(\C)CC/C=C(\C)CC/C=C(\C)CCC=C(C)C)c(O)c1OC [ubiquinol],calculated pKa1,[22],5.31
same,calculated pKa2,[22],10.86
(+)-euglobal-G2,ligandability of K128 in STMN1,[1],67%
same,ligandability of K99 in OCIAD2,[23]; MDA-MB-231 cells,92%
same,ligandability of K99 in OCIAD2,[23]; MDA-MB-436 cells,49%
same,ligandability of K24 in PHB2,[2],26%
